# Assay results published in ChEMBL document CHEMBL2177092, “Phosphoramidate ProTides of the anticancer agent FUDR successfully deliver the preformed bioactive monophosphate in cells and confer advantage over the parent nucleoside” (J Med Chem, 2011).
# Test system: not listed separately
# Experiment: Hydrolytic stability in aqueous buffer at pH 8 at 4.5 mg measured every 12 mins over 14 hrs by [31P]NMR spectroscopy
# Format: physicochemical
# Details: pH 8, 14 h
# In short: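 Compound (4.5 mg) in methanol-d4 with pH 8 buffer (0.1 M Na2HPO4 adjusted with 0.1 M HCl). In situ 31P NMR (202 MHz) at 37 °C, spectra recorded every 12 min over 14 h.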
row,SMILES,Stability
1,C[C@H](NP(=O)(OC[C@H]1O[C@@H](n2cc(F)c(=O)[nH]c2=O)C[C@@H]1O)Oc1ccccc1)C(=O)OCc1ccccc1 (mixture of isomers),Stable

# Test system: not listed separately
# Experiment: Stability of the compound in potassium phosphate buffer at pH 7.4 assessed as E.coli thymidine phosphorylase-mediated release of 5-FU after 5 mins by [19F] NMR spectroscopy
# Format: ADME
# Details: pH 7.4, 5 min
# In short: (§1)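 Compound (6.0 mg) in methanol-d4 plus 300 mM potassium phosphate buffer pH 7.4. […] 19F NMR recorded at 5 min, 14 h and 72 h at 25 °C, with 5-FU identified by its signal near δF 169.50 ppm.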
row,SMILES,Stability
1,C[C@H](NP(=O)(OC[C@H]1O[C@@H](n2cc(F)c(=O)[nH]c2=O)C[C@@H]1O)Oc1ccccc1)C(=O)OCc1ccccc1 (mixture of isomers),Stable
2,O=c1[nH]c(=O)n([C@H]2C[C@H](O)[C@@H](CO)O2)cc1F [FLOXURIDINE],Unstable

# Test system: CCRF-CEM
# Experiment: Ratio of IC50 for human CEM cells expressing human ENT1 transporter in presence of dipyridamole to IC50 for human CEM cells expressing human ENT1 transporter
# Format: functional
# Details: not given
# In short: (§2)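 Human T-lymphocyte CEM cells with (CEM/hEnt-1) or lacking (CEM/hEnt-0) the hENT1 transporter were seeded at 60 000 cells/well with graded compound concentrations. Transporter-inhibition runs added dipyridamole (10 μM) or NBMPR (10 μM) to CEM/hEnt-1 cells. […] Ratios are formed against untreated CEM/hEnt-1 IC50. Mean of 2–4 experiments.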
row,SMILES,Ratio IC50
1,C[C@H](NP(=O)(OC[C@H]1O[C@@H](n2cc(F)c(=O)[nH]c2=O)C[C@@H]1O)Oc1ccccc1)C(=O)OCc1ccccc1 (mixture of isomers),2

# Test system: not listed separately
# Experiment: Cytostatic activity against mouse L1210/0 cells after 48 hrs by cell counting
# Format: functional, cell-based
# Details: L1210/0, 48 h
# In short: (§3)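 Suspension leukemia cells in DMEM with 10% FBS, 10 mM Hepes and 1 mM sodium pyruvate at 37 °C under 5% CO2. Seeded at 60 000 cells/well with graded compound levels. Grown 48 h (L1210) or 72 h (CEM), then counted by Coulter counter. Mean ± SD of two to four independent experiments.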
row,SMILES,IC50 [nM]
1,C[C@H](NP(=O)(OC[C@H]1O[C@@H](n2cc(F)c(=O)[nH]c2=O)C[C@@H]1O)Oc1ccccc1)C(=O)OCc1ccccc1 (mixture of isomers),26

# Test system: not listed separately
# Experiment: Hydrolytic stability in aqueous buffer at pH 1 at 2.6 mg measured every 12 mins over 14 hrs by [31P]NMR spectroscopy
# Format: physicochemical
# Details: pH 1, 14 h
# In short: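 Compound (2.6 mg) in methanol-d4 with pH 1 buffer made from equal parts 0.2 M HCl and 0.2 M KCl. 31P NMR at 37 °C, spectra recorded every 12 min over 14 h.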
row,SMILES,Stability
1,C[C@H](NP(=O)(OC[C@H]1O[C@@H](n2cc(F)c(=O)[nH]c2=O)C[C@@H]1O)Oc1ccccc1)C(=O)OCc1ccccc1 (mixture of isomers),Stable

# Test system: HeLa
# Experiment: Cytostatic activity against thymidine-kinase deficient human HeLa cells […]
# Format: functional, cell-based
# Details: not given
row,SMILES,IC50 [nM]
1,C[C@H](NP(=O)(OC[C@H]1O[C@@H](n2cc(F)c(=O)[nH]c2=O)C[C@@H]1O)Oc1ccccc1)C(=O)OCc1ccccc1 (mixture of isomers),19000

# Test system: L1210
# Experiment: Cytostatic activity against thymidine-kinase deficient mouse L1210 cells after 48 hrs by cell counting
# Format: functional, cell-based
# Details: L1210, 48 h
# In short: as §3
row,SMILES,IC50 [nM]
1,C[C@H](NP(=O)(OC[C@H]1O[C@@H](n2cc(F)c(=O)[nH]c2=O)C[C@@H]1O)Oc1ccccc1)C(=O)OCc1ccccc1 (mixture of isomers),13000

# Test system: CCRF-CEM
# Experiment: Ratio of IC50 for human CEM cells expressing human ENT1 transporter in presence of NBMPR to IC50 for human CEM cells expressing human ENT1 transporter
# Format: functional
# Details: not given
# In short: as §2
row,SMILES,Ratio IC50
1,C[C@H](NP(=O)(OC[C@H]1O[C@@H](n2cc(F)c(=O)[nH]c2=O)C[C@@H]1O)Oc1ccccc1)C(=O)OCc1ccccc1 (mixture of isomers),2

# Test system: L1210
# Experiment: Ratio of IC50 for Mycoplasma hyorhinis-infected mouse L1210 cells to IC50 for mouse L1210/0 cells after 48 hrs by cell counting
# Format: functional
# Details: not given
# In short: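 Murine L1210/0 cells were compared with L1210/TK cells, selected for resistance to 5-bromo-2'-dUrd, and with L1210.Hyor cells, chronically infected with Mycoplasma hyorhinis. Cells were grown in DMEM with 10% FBS, 10 mM Hepes and 1 mM pyruvate at 37 °C and 5% CO2, then seeded at 60 000 cells/well with compound. They were Coulter-counted after 48 h. […] Mean of 2–4 experiments.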
row,SMILES,Ratio IC50
1,C[C@H](NP(=O)(OC[C@H]1O[C@@H](n2cc(F)c(=O)[nH]c2=O)C[C@@H]1O)Oc1ccccc1)C(=O)OCc1ccccc1 (mixture of isomers),5.8

# Test system: CCRF-CEM
# Experiment: Cytostatic activity against ENT1 transporter-deficient human CEM cells after 72 hrs by cell counting
# Format: functional, cell-based
# Details: not given
# In short: (§4)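 Suspension leukemia cells in DMEM with 10% FBS, 10 mM Hepes and 1 mM sodium pyruvate at 37 °C under 5% CO2. Seeded at 60 000 cells/well with graded compound levels. Grown 48 h (L1210) or 72 h (CEM), then counted by Coulter counter. […] Mean ± SD of two to four independent experiments.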
row,SMILES,IC50 [nM]
1,C[C@H](NP(=O)(OC[C@H]1O[C@@H](n2cc(F)c(=O)[nH]c2=O)C[C@@H]1O)Oc1ccccc1)C(=O)OCc1ccccc1 (mixture of isomers),1400
2,O=c1[nH]c(=O)n([C@H]2C[C@H](O)[C@@H](CO)O2)cc1F [FLOXURIDINE],2500

# Test system: CCRF-CEM
# Experiment: Cytostatic activity against human CEM cells expressing human ENT1 transporter after 72 hrs by cell counting
# Format: functional, cell-based
# Details: not given
# In short: as §4
row,SMILES,IC50 [nM]
1,C[C@H](NP(=O)(OC[C@H]1O[C@@H](n2cc(F)c(=O)[nH]c2=O)C[C@@H]1O)Oc1ccccc1)C(=O)OCc1ccccc1 (mixture of isomers),130
2,O=c1[nH]c(=O)n([C@H]2C[C@H](O)[C@@H](CO)O2)cc1F [FLOXURIDINE],40

# Test system: CCRF-CEM
# Experiment: Cytostatic activity against human CEM cells expressing human ENT1 transporter after 72 hrs by cell counting in presence of NBMPR
# Format: functional, cell-based
# Details: not given
# In short: (§5)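 CEM/hEnt-1 cells with 10 μM dipyridamole or 10 μM NBMPR added alongside graded compound levels, in DMEM with 10% FBS, 10 mM Hepes and 1 mM sodium pyruvate at 37 °C under 5% CO2. Seeded at 60 000 cells/well, counted by Coulter counter after 3 days.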
row,SMILES,IC50 [nM]
1,C[C@H](NP(=O)(OC[C@H]1O[C@@H](n2cc(F)c(=O)[nH]c2=O)C[C@@H]1O)Oc1ccccc1)C(=O)OCc1ccccc1 (mixture of isomers),720
2,O=c1[nH]c(=O)n([C@H]2C[C@H](O)[C@@H](CO)O2)cc1F [FLOXURIDINE],800

# Test system: not listed separately
# Experiment: Stability of the compound in potassium phosphate buffer at pH 7.4 assessed as E.coli thymidine phosphorylase-mediated release of 5-FU after 14 to 72 hrs by [19F] NMR spectroscopy
# Format: ADME
# Details: not given
# In short: as §1
row,SMILES,Stability
1,C[C@H](NP(=O)(OC[C@H]1O[C@@H](n2cc(F)c(=O)[nH]c2=O)C[C@@H]1O)Oc1ccccc1)C(=O)OCc1ccccc1 (mixture of isomers),Stable

# Test system: CCRF-CEM
# Experiment: Cytostatic activity against thymidine-kinase deficient human CEM cells after 72 hrs by cell counting
# Format: functional, cell-based
# Details: not given
# In short: as §3
row,SMILES,IC50 [nM]
1,C[C@H](NP(=O)(OC[C@H]1O[C@@H](n2cc(F)c(=O)[nH]c2=O)C[C@@H]1O)Oc1ccccc1)C(=O)OCc1ccccc1 (mixture of isomers),22000

# Test system: HeLa
# Experiment: Cytostatic activity against human HeLa cells […] by cell counting
# Format: functional, cell-based
# Details: not given
row,SMILES,IC50 [nM]
1,C[C@H](NP(=O)(OC[C@H]1O[C@@H](n2cc(F)c(=O)[nH]c2=O)C[C@@H]1O)Oc1ccccc1)C(=O)OCc1ccccc1 (mixture of isomers),130
2,O=c1[nH]c(=O)n([C@H]2C[C@H](O)[C@@H](CO)O2)cc1F [FLOXURIDINE],50

# Test system: L1210
# Experiment: Cytostatic activity against Mycoplasma hyorhinis-infected mouse L1210 cells after 48 hrs by cell counting
# Format: functional, cell-based
# Details: L1210, 48 h
# In short: as §3
row,SMILES,IC50 [nM]
1,C[C@H](NP(=O)(OC[C@H]1O[C@@H](n2cc(F)c(=O)[nH]c2=O)C[C@@H]1O)Oc1ccccc1)C(=O)OCc1ccccc1 (mixture of isomers),150

# Test system: CCRF-CEM
# Experiment: Ratio of IC50 for ENT1 transporter-deficient human CEM cells to IC50 for human CEM cells expressing human ENT1 transporter after 72 hrs by cell counting
# Format: functional
# Details: not given
# In short: as §2
row,SMILES,Ratio IC50
1,C[C@H](NP(=O)(OC[C@H]1O[C@@H](n2cc(F)c(=O)[nH]c2=O)C[C@@H]1O)Oc1ccccc1)C(=O)OCc1ccccc1 (mixture of isomers),7

# Test system: CCRF-CEM
# Experiment: Cytostatic activity against human CEM cells expressing human ENT1 transporter after 72 hrs by cell counting in presence of dipyridamole
# Format: functional, cell-based
# Details: not given
# In short: as §5
row,SMILES,IC50 [nM]
1,C[C@H](NP(=O)(OC[C@H]1O[C@@H](n2cc(F)c(=O)[nH]c2=O)C[C@@H]1O)Oc1ccccc1)C(=O)OCc1ccccc1 (mixture of isomers),660

# Test system: CCRF-CEM
# Experiment: Cytostatic activity against human CEM/0 cells after 72 hrs by cell counting
# Format: functional, cell-based
# Details: not given
# In short: as §4
row,SMILES,IC50 [nM]
1,C[C@H](NP(=O)(OC[C@H]1O[C@@H](n2cc(F)c(=O)[nH]c2=O)C[C@@H]1O)Oc1ccccc1)C(=O)OCc1ccccc1 (mixture of isomers),180
2,O=c1[nH]c(=O)n([C@H]2C[C@H](O)[C@@H](CO)O2)cc1F [FLOXURIDINE],22
